Data published in ChEMBL document CHEMBL1156609, “9-N-Substituted berberine derivatives: stabilization of G-quadruplex DNA and down-regulation of oncogene c-myc” (Bioorg Med Chem, 2008).
Active and inactive are the calls of the source. No cut-off for these calls is given here.

Tests used:
Homo sapiens [1] = organism: Homo sapiens; experiment: Binding affinity to human c-myc G-quadruplex Pu18 DNA assessed as change melting temperature at 2.0 uM by FRET melting assay
Method in brief: (§1)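 FRET melting of dual-labelled Pu18 (5'-FAM/3'-TAMRA), 0.2 μM, in 10 mM Tris–HCl pH 7.2 with 0.2 mM KCl, compound 2.0 μM; fluorescence recorded on a real-time PCR instrument; Tm read from melting curves, ΔTm relative to no-compound control.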

Homo sapiens [2] = organism: Homo sapiens; experiment: Binding affinity to human c-myc G-quadruplex Pu18 DNA assessed as melting temperature at 2.0 uM by FRET melting assay; method in brief: as §1
[3] = Cytotoxicity against human GLC cells by MTT assay; format: functional, cell-based
Method in brief: (§2)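 MTT cytotoxicity assay against tumour cells; IC50 taken as mean of three independent assays.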

NCI = experiment: Cytotoxicity against human NCI cells by MTT assay; format: functional, cell-based; method in brief: as §2
Homo sapiens [4] = organism: Homo sapiens; experiment: Binding affinity to duplex F10T DNA assessed as change melting temperature at 2.0 uM by FRET melting assay
[5] = Binding affinity to duplex F10T DNA assessed as melting temperature at 2.0 uM by FRET melting assay
[6] = Inhibition of human c-myc G-quadruplex Pu27 DNA amplification at 5.0 uM by PCR-stop assay
Method in brief: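 PCR-stop: Pu27 template with complementary oligomer in 1× PCR buffer, 0.16 mM dNTP, 2.5 U Taq, compound at 1.0, 2.5, 4.0 or 5.0 μM; 94 °C 3 min, then 30 cycles of 94/58/72 °C for 30 s each; products on 15% native PAGE in TBE, silver stained.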

Homo sapiens [7] = organism: Homo sapiens; experiment: Induction of G-quadruplex formation in human c-myc Pu27 DNA at 10 uM […] by gel electrophoresis
HL-60 [8] = experiment: Antiproliferative activity against human HL60 cells assessed as cell count and viability at 5 to 10 uM; format: functional, cell-based
Method in brief: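 HL60 cells (RPMI-1640, 10% FBS, penicillin/streptomycin, 37 °C, 5% CO2), about 5000 per well, given freshly dissolved compound at 0–10 μM for 4 days, re-dosed at day 5 for a further 4 days; cell count and viability by trypan blue exclusion daily from day 1 to day 8.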

HL-60 [9] = experiment: Inhibition of human c-myc gene transcription in HL60 cells at 0.7-1.7 uM after 4 days by RT-PCR; format: functional, cell-based

ΔTm (Homo sapiens [1])	Tm (Homo sapiens [2])	ΔTm (Homo sapiens [4])	Tm [5]	IC50 [6]	Activity (Homo sapiens [7])	SMILES	IC50 [3]	IC50 (NCI)	Activity (HL-60 [8])	Activity (HL-60 [9])
20 °C	74 °C	0 °C	58 °C	4 µM	–	COc1ccc2cc3[n+](cc2c1NCCN1CCCCC1)CCc1cc2c(cc1-3)OCO2	38 µM	22 µM	–	–
19 °C	73 °C	0 °C	58 °C	3.9 µM	–	COc1ccc2cc3[n+](cc2c1NCCN(C)C)CCc1cc2c(cc1-3)OCO2	56 µM	36 µM	–	–
17 °C	71 °C	0 °C	58 °C	4.8 µM	–	COc1ccc2cc3[n+](cc2c1NCCCN1CCOCC1)CCc1cc2c(cc1-3)OCO2	102 µM	85 µM	–	–
20 °C	74 °C	1 °C	59 °C	3.3 µM	–	COc1ccc2cc3[n+](cc2c1NCCCN(C)C)CCc1cc2c(cc1-3)OCO2	64 µM	29 µM	–	–
25 °C	78 °C	2 °C	60 °C	2.3 µM	–	COc1ccc2cc3[n+](cc2c1NCCCN1CCCC1)CCc1cc2c(cc1-3)OCO2	32 µM	22 µM	–	–
1 °C	55 °C	2 °C	–	–	–	COc1ccc2cc3[n+](cc2c1OC)CCc1cc2c(cc1-3)OCO2	–	–	–	–
12 °C	66 °C	0 °C	58 °C	5.5 µM	–	COc1ccc2cc3[n+](cc2c1NCCO)CCc1cc2c(cc1-3)OCO2	51 µM	35 µM	–	–
18 °C	72 °C	1 °C	59 °C	7.1 µM	–	COc1ccc2cc3[n+](cc2c1NCCN1CCOCC1)CCc1cc2c(cc1-3)OCO2	50 µM	50 µM	–	–
24 °C	78 °C	1 °C	59 °C	3.2 µM	–	COc1ccc2cc3[n+](cc2c1NCCCN1CCCCC1)CCc1cc2c(cc1-3)OCO2	69 µM	38 µM	–	–
20 °C	74 °C	1 °C	59 °C	3.6 µM	–	COc1ccc2cc3[n+](cc2c1NCCc1ccccc1)CCc1cc2c(cc1-3)OCO2	18 µM	2 µM	–	–
29 °C	83 °C	2 °C	60 °C	2 µM	Active	COc1ccc2cc3[n+](cc2c1NCCCCCCN)CCc1cc2c(cc1-3)OCO2	9 µM	4 µM	Active	Active
